Source: PubChem BioAssay (Broad Institute)
A1 apoptosis 2 – blocks A1, raising caspase activity; 24,000 tested, under 10 active; AID 2465; MEF A1-2A-BIM cells, caspase-Glo luminescence, 3 h; percent of clofoctol response, DMSO zero; caspase activation, % (concentration not given with the values); in the data active = caspase activation above about 5.9%; inconclusive = no clear call, values can overlap the other calls; inactive = below about 2.2%
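system = A1-2A-BIM-expressing MEF cells | quantity = 2500 MEF cells/well | dosing = 50 nL compound per well, pinned | schedule = overnight cell settling, then 3 h compound exposure, 37 °C | signal = luminescence from DEVD-luciferin Caspase-Glo reagent, 1:1 in 50 mM HEPES, 1 h RT | read-out = Caspase-3/7 activation, seen as rise in luminescence signal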
INS-1E ATP HTS – preserves ATP levels in cytokine-treated INS-1E cells; AID 488910; protection from cytokine-induced ATP loss, % at 10 µM; hit rate 0.1% among 20,000; INS-1E cytokine-induced death, ATP luminescence, 48 h; normalised: neutral wells 0, positive control 100;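 active = mean replicate protection from cytokine-induced ATP loss at least 50% and at least 75% of replicates each reaching 50%; inconclusive = meets only one of the two criteria, mean or replicate share; inactive = fails both the mean and replicate share criteria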
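Assay system: INS-1E rat insulinoma cells. Amount: 8000 cells per well. Medium: phenol-red-free RPMI with 5% fetal bovine serum. Reagent: IL-1β, TNF-α and IFN-γ cytokine mix. Doses: one compound concentration, pin transfer. Schedule: 48 h co-treatment, 10 min post-lysis read. Detection: CellTiter-Glo luminescence measuring cellular ATP.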
T cruzi intra – intracellular Trypanosoma cruzi inhibition. intracellular Trypanosoma cruzi in host cells, plate reader. hit rate 4.9% among 22,000. activity score (inhibition), % at 5.01 µM. AID 651903; in the data active = activity score above about 55%; inconclusive = no clear call, values can overlap the other calls;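 note: parasites and compound incubated about four days before reading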
A number is an active result; 0 = inactive; ? = inconclusive; - = not tested or not shown. Only a selection was taken, and hits are over-represented in it overall.

SMILES	A1 apoptosis 2	INS-1E ATP HTS	T cruzi intra
C[C@@H]1CN([C@H](C)CO)C(=O)Cc2cc(NC(=O)Cc3ccccc3)ccc2O[C@H]1CN(C)Cc1ccc2c(c1)OCO2	-	0	0
C[C@@H]1CN([C@@H](C)CO)C(=O)Cc2cc(NC(=O)Nc3ccc(F)cc3)ccc2O[C@H]1CN(C)Cc1ccc(C(F)(F)F)cc1	0	-	-
C[C@H](CO)N1C[C@H](C)[C@H](CN(C)Cc2ccc(C(F)(F)F)cc2)Oc2c(NC(=O)CCCCCC(=O)Nc3ccccc3N)cccc2C1=O	0	0	73
C[C@@H]1CCCCO[C@H](CN(C)C(=O)Nc2ccc(C(F)(F)F)cc2)[C@@H](C)CN([C@H](C)CO)C(=O)c2cc(NC(=O)Nc3ccccc3)ccc2O1	0	0	57
C[C@@H]1CN([C@H](C)CO)C(=O)Cc2cc(NS(C)(=O)=O)ccc2O[C@H]1CN(C)C(=O)NC1CCCCC1	0	0	0
C[C@@H]1CCCCO[C@H](CN(C)C(=O)c2ccccc2)[C@@H](C)CN([C@@H](C)CO)C(=O)c2cc(NS(=O)(=O)c3cn(C)cn3)ccc2O1	0	-	-
C[C@H]1CN([C@@H](C)CO)C(=O)Cc2cc(NC(=O)Nc3ccc(C(F)(F)F)cc3)ccc2O[C@H]1CN(C)Cc1ccc(C(=O)Nc2ccccc2N)cc1	0	0	87
COc1ccc(S(=O)(=O)Nc2ccc3c(c2)C(=O)N([C@@H](C)CO)C[C@H](C)[C@@H](CN(C)Cc2ccc(C(=O)O)cc2)O3)cc1	0	0	0
C[C@H]1CN([C@@H](C)CO)C(=O)c2cc(NC(=O)c3ccncc3)ccc2O[C@@H]1CN(C)Cc1ccc2c(c1)OCO2	0	0	0
C[C@@H]1CN([C@H](C)CO)C(=O)c2cccc(NC(=O)c3nc4ccccc4s3)c2O[C@H]1CN(C)Cc1ccc(C(=O)Nc2ccccc2N)cc1	-	0	79
C[C@@H]1CN([C@H](C)CO)C(=O)c2cc(NC(=O)Nc3ccc4c(c3)OCO4)ccc2O[C@@H]1CN(C)Cc1ccc(Oc2ccccc2)cc1	-	0	62
O=C(N/N=C/c1cccc(OCCO)c1)c1ccccc1O	0	0	0
COc1ccc(CN(C)C[C@H]2OCCCC[C@H](C)Oc3ccc(N(C)C)cc3C(=O)N([C@H](C)CO)C[C@H]2C)cc1	0	-	-
Cc1noc(C)c1NC(=O)N(C)C[C@H]1Oc2ccc(NC(=O)C3CC3)cc2C(=O)N([C@H](C)CO)C[C@H]1C	0	0	0
C[C@@H]1CN([C@@H](C)CO)C(=O)c2cc(NS(=O)(=O)c3ccc(Cl)cc3)ccc2O[C@@H]1CN(C)Cc1ccncc1	-	-	0
C[C@H](CO)N1C[C@H](C)[C@H](CN(C)Cc2ccc(Cl)c(Cl)c2)Oc2ccc(NS(=O)(=O)c3ccc(F)cc3)cc2C1=O	0	0	0
C[C@@H]1CN([C@H](C)CO)C(=O)Cc2cc(NC(=O)Nc3ccc(C(F)(F)F)cc3)ccc2O[C@@H]1CN(C)Cc1ccc(-c2ccccc2)cc1	-	0	75.6
C[C@H]1CN([C@@H](C)CO)C(=O)c2cc(NC(=O)NC3CCCCC3)ccc2O[C@@H]1CN(C)S(=O)(=O)c1ccc(F)cc1	-	0	0
C[C@H]1CN([C@@H](C)CO)C(=O)Cc2cc(NS(=O)(=O)c3cccs3)ccc2O[C@H]1CN(C)Cc1ccc(C(=O)Nc2ccccc2N)cc1	0	0	67.9
C[C@@H]1CCCCO[C@@H](CN(C)C(=O)c2ccncc2)[C@H](C)CN([C@@H](C)CO)C(=O)c2cc(NC(=O)Cc3ccccc3)ccc2O1	0	-	-
C[C@H](CO)N1C[C@H](C)[C@H](CN(C)S(=O)(=O)c2ccc(F)cc2)Oc2ccc(NS(=O)(=O)c3ccc(F)cc3)cc2C1=O	0	-	68
C[C@H](CO)N1C[C@H](C)[C@H](CN(C)Cc2ccc3c(c2)OCO3)Oc2c(NS(=O)(=O)c3cccs3)cccc2C1=O	0	0	0
C[C@@H]1CN([C@H](C)CO)C(=O)c2cc(NC(=O)Nc3ccc(C(F)(F)F)cc3)ccc2O[C@H]1CN(C)Cc1ccc2c(c1)OCO2	-	0	0
COc1ccc(NC(=O)N(C)C[C@H]2Oc3ccc(NC(=O)Nc4cccc5ccccc45)cc3C(=O)N([C@H](C)CO)C[C@@H]2C)cc1	-	0	0
C[C@@H]1CN([C@@H](C)CO)C(=O)c2cc(NC(=O)Nc3ccc(C(F)(F)F)cc3)ccc2O[C@H]1CN(C)S(=O)(=O)c1ccc(F)cc1	0	0	0
SMILES	A1 apoptosis 2	INS-1E ATP HTS	T cruzi intra
C[C@@H]1CN([C@H](C)CO)C(=O)c2cc(NS(=O)(=O)c3ccccc3)ccc2O[C@H]1CN(C)CC1CC1	-	0	0
C[C@H](CO)N1C[C@H](C)[C@@H](CN(C)CC2CCCCC2)Oc2c(NC(=O)c3ccc(-c4nccs4)cc3)cccc2C1=O	-	0	0
C[C@H]1CCCCO[C@H](CN(C)C(=O)Nc2ccccc2)[C@@H](C)CN([C@@H](C)CO)C(=O)c2cc(NC(=O)Nc3ccc(C(F)(F)F)cc3)ccc2O1	0	-	-
Cc1ccc(S(=O)(=O)Nc2ccc3c(c2)CC(=O)N([C@H](C)CO)C[C@H](C)[C@@H](CN(C)Cc2ccc(C(=O)Nc4ccccc4N)cc2)O3)cc1	0	-	-
C[C@@H]1CN([C@@H](C)CO)C(=O)c2cccc(NC(=O)c3ccc(-c4nccs4)cc3)c2O[C@H]1CN(C)CC1CCCCC1	0	0	64
CNC[C@H]1Oc2ccc(NC(=O)Cn3cnnn3)cc2CC(=O)N([C@H](C)CO)C[C@@H]1C	0	-	-
C[C@@H]1CN([C@@H](C)CO)C(=O)Cc2cc(NC(=O)Nc3ccc(C(F)(F)F)cc3)ccc2O[C@@H]1CN(C)Cc1ccccc1	-	0	58
C[C@@H]1CCCCO[C@@H](CN(C)Cc2ccc(Cl)c(Cl)c2)[C@@H](C)CN([C@H](C)CO)C(=O)c2cc(NS(=O)(=O)c3ccc(Cl)cc3)ccc2O1	0	0	71.7
Cc1ccc(S(=O)(=O)Nc2ccc3c(c2)C(=O)N([C@H](C)CO)C[C@@H](C)[C@H](CN(C)Cc2ccc(Cl)c(Cl)c2)OCCCC[C@@H](C)O3)cc1	0	-	-
C[C@@H]1CN([C@@H](C)CO)C(=O)c2cccc(NC(=O)Nc3ccccc3)c2O[C@H]1CN(C)Cc1ccc(Cl)c(Cl)c1	-	0	59
C[C@H](CO)N1C[C@H](C)[C@H](CN(C)C(=O)Nc2ccc3c(c2)OCO3)Oc2ncc(-c3cccc(F)c3)cc2C1=O	-	-	0
COc1ccc(S(=O)(=O)N(C)C[C@H]2Oc3c(NC(=O)c4ccc(-c5nccs5)cc4)cccc3C(=O)N([C@H](C)CO)C[C@H]2C)cc1	-	0	0
C[C@H](CO)N1C[C@H](C)[C@H](CN(C)S(=O)(=O)c2cccs2)Oc2c(NC(=O)c3nc4ccccc4s3)cccc2C1=O	0	0	76
Cc1ccc(S(=O)(=O)N(C)C[C@H]2Oc3ccc(NC(=O)Nc4ccc(C(F)(F)F)cc4)cc3CC(=O)N([C@@H](C)CO)C[C@@H]2C)cc1	-	0	0
C[C@H]1CN([C@@H](C)CO)C(=O)c2cc(NC(=O)Nc3ccc(C(F)(F)F)cc3)ccc2O[C@@H]1CN(C)CC1CCCCC1	0	0	0
